From PubChem
PDI inh – PDI (human) enzyme inhibition; AID 588391; P07237; 350,000 tested, 0.052% active; inhibition, % at 10 µM; PDI insulin aggregation turbidity, A650, 90 min;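 active means mean inhibition across replicates of 30% or more, whatever share of single replicates reach that level; inconclusive means mean inhibition below 30% while every single replicate reaches 30%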
Target sequence (P07237 whole entry, looked up): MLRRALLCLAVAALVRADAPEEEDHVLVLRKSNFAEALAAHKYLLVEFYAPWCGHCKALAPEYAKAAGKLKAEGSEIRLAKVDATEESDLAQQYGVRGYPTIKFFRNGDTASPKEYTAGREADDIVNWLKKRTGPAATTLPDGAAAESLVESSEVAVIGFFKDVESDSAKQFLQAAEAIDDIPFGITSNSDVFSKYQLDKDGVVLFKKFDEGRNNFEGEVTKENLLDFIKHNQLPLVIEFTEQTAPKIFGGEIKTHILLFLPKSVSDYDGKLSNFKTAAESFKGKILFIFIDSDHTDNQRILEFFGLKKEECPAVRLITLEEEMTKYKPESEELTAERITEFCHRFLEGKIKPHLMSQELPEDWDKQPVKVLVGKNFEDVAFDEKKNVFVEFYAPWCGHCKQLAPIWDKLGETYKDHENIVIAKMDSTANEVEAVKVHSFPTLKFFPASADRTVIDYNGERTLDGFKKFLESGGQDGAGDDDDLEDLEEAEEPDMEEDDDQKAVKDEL
CAL PDZ FP-1 – inhibitors of human CAL PDZ peptide binding; Q9HD26; purified CAL PDZ, TMR-peptide fluorescence polarization, 1 h; inhibition, % at 24.9 µM; 300,000 tested, 0.92% active;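 active means mean inhibition of at least 30% with at least half of replicates also reaching 30%; inconclusive means no clear call, values can overlap the other calls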;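 further: 0% = DMSO neutral control and 100% = excess unlabeled competitor peptide PRC23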
CAL PDZ FP-2 – human CAL PDZ-peptide interaction inhibition; Q9HD26; purified CAL PDZ, TMR-peptide fluorescence polarization, 1 h; inhibition, % at 20 µM; 330,000 tested, 0.02% active; AID 504414;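 active means highest replicate inhibition of at least 40%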;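 further: plate controls were DMSO neutral control wells for no effect and unlabeled competitor peptide control wells for full effect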
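System: tagged CAL PDZ domain. Schedule: 1 h room-temperature incubation prior to read. Signal: fluorescence polarization (mP). Measure: percent inhibition from loss of millipolarization.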
Rin1-Abl PPI inh – human Rin1-Abl interaction inhibition. 360,000 tested, 0.4% active. inhibition, % at 7.35 µM. AID 588664. TR-FRET Rin1/Abl binding, biochemical; in the data active means inhibition above about 5%, passing the limit was not always enough
ERAP1 inh – inhibitors of human ERAP1 aminopeptidase | 340,000 tested, 0.15% active | recombinant ERAP1, Leu-AMC fluorescence, 60 min | Q9NZ08 | inhibition, % at 10.7 µM;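 active means mean replicate inhibition of at least 30%, or all replicates individually reaching that 30% level; inactive means mean below 30% and not every replicate reaching it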;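 further: 0% = neutral control wells and 100% = L-leucinethiol positive control wells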
ERp5 inh – ERp5 (human) disulfide isomerase inhibition; 350,000 tested, 0.05% active; inhibition, % at 9.99 µM; Q15084; ERp5 insulin aggregation, absorbance 650 nm, 90 min;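 active means mean replicate inhibition above about 25%, with every replicate also reaching it, limit read from the data, passing the limit was not always enough; inconclusive means only one of those two criteria met; inactive means neither criterion met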
* marks the source's active call; other numbers are inactive results; u = inconclusive; x = not tested or not shown. Sampled rows, rich in hits. Any-hit rate of the full collection: about 1.1%.

SMILES	PDI inh	CAL PDZ FP-1	CAL PDZ FP-2	Rin1-Abl PPI inh	ERAP1 inh	ERp5 inh
Cc1ccccc1-c1ccc([C@H]2[C@H]3CN(C(=O)Cc4ccccn4)CCCCN3[C@H]2CO)cc1	x	x	x	x	0	4
O=[N+]([O-])c1ccc(Nc2ccccc2)cc1	0	-3	-1	-4	5	2
O=C(Cc1cccnc1)N1CCCCN2[C@H](CO)[C@@H](c3ccc(/C=C/c4ccccc4)cc3)[C@H]2C1	x	x	x	x	-1	-7
CCOP(=O)(OCC)C(O)c1ccc(N(C)C)cc1 (stereo not given)	-3	30*	-1	-1	x	5
O=C(Cc1ccccn1)N1CCCCN2[C@@H](CO)[C@H](c3ccc(-c4ccccc4)cc3)[C@@H]2C1	x	x	x	x	-1	-1
O=C1C(=O)c2ccccc2-c2ccccc21	167*	-3	1	6	0	4
Cc1ccccc1S(=O)(=O)N1[C@@H]2c3ccc(-c4cccnc4)c(=O)n3C[C@H]1[C@H](CO)[C@H]2C(=O)O	x	x	x	x	0	1
C=CCn1c(O)c(C(C)=Nc2ccc(C(=O)O)cc2)c(=O)[nH]c1=O	-6	82*	0	-2	x	-3
O=C(O)[C@@H]1[C@@H](CO)[C@@H]2Cn3c(cccc3=O)[C@H]1N2C(=O)c1ccccc1	x	x	x	x	1	-3
O=C(Cc1cccnc1)N1CCCCN2[C@H](CO)[C@@H](c3ccc(C#CC4CC4)cc3)[C@H]2C1	x	x	x	x	2	1
C=C(CC1CC(O)[C@]2(C)OC3CC4OC5C[C@]6(C)O[C@]7(C)CCC8OC9C[C@]%10(C)OC%11C(C)=CC(=O)OC%11CC%10OC9C[C@@H](C)C8OC7CC6O[C@]5(C)C/C=C\C4OC3CC2O1)C(=O)O (stereo not given in full)	-4	-2	0	5	51*	-4
Cc1ccc2c(C)c3ccc4ccccc4c3c[n+]2c1	2	38*	-2	-13	-172	-1
C[N+](C)(C)CC1CCCC1=O (stereo not given)	0	-5	-2	1	80*	2
COc1cc([C@H]2OC[C@H]3[C@@H]2CO[C@@H]3c2cc(OC)c(O[C@@H]3O[C@H](CO)[C@@H](O)[C@H](O)[C@H]3O)c(OC)c2)cc(OC)c1O[C@H]1O[C@@H](CO)[C@H](O)[C@@H](O)[C@@H]1O	2	-1	0	3	x	4
O=c1c2ccccc2[se]n1-c1ccccc1	0	-1	-1	-1	75*	5
CCN(CCCl)c1cc(CN(C)C)cc(NC(=O)c2ccc(C(=O)Nc3cc(CN(C)C)cc(N(CC)CCCl)c3)cc2)c1	10	-1	4	0	49*	1
O=[N+]([O-])c1ccc2c(c1)C(c1ccccc1)=NCCN2	5	33*	0	-1	4	3
COC(=O)[C@@H]1[C@@H](CO)[C@@H]2Cn3c(ccc(-c4cccc(OC)c4)c3=O)[C@H]1N2CC1CC1	x	x	x	x	-1	-1
CC1=CC(=O)OC2CC3OC4C[C@@H](C)C5OC6CC7O[C@]8(C)C/C=C\C9OC%10CC%11OC(CC(C)C%12OCCO%12)CC(O)[C@]%11(C)OC%10CC9OC8C[C@]7(C)O[C@]6(C)CCC5OC4C[C@]3(C)OC12 (stereo not given in full)	-6	-1	1	4	x	x
CCOP(=O)(OCC)C(O)c1ccc(Br)cc1 (stereo not given)	-1	-4	0	1	x	x
COc1cccc(-c2ccc([C@H]3[C@H](CO)N4CCCCN(C(=O)Cc5ccncc5)C[C@@H]34)cc2)c1	x	x	x	x	-1	1
COC(=O)[C@H]1[C@H](CO)[C@H]2Cn3c(ccc(-c4ccccc4F)c3=O)[C@@H]1N2	x	x	x	x	1	5
Cc1ccc(/C=C2/C(=O)NC(=O)N(Cc3ccc(F)cc3)C2=O)o1	x	x	x	x	0	2
C[N+]1(C)CCC(OC(=O)C(c2ccccc2)c2ccccc2)CC1	0	1	1	-2	92*	-3
O=C(Cc1ccccn1)N1CCCCN2[C@H](CO)[C@H](c3ccc(C#Cc4ccccc4)cc3)[C@H]2C1	x	x	x	x	0	-5
SMILES	PDI inh	CAL PDZ FP-1	CAL PDZ FP-2	Rin1-Abl PPI inh	ERAP1 inh	ERp5 inh
Cc1ccsc1/C=C1\C(=O)NC(=S)N(C)C1=O	6	x	1	0	3	6
CC(Cc1ccccc1)NC(=O)Cc1ccc([N+](=O)[O-])cc1 (stereo not given)	-5	30*	1	1	-2	-1
CN1CCN(CCOC2c3ccccc3CSc3ccc(Cl)cc32)CC1 (stereo not given)	32*	-2	-2	0	x	x
O=c1ccc2cc(OC3O[C@H](CO)[C@@H](O)[C@H](O)[C@H]3O)c(O)cc2o1 (stereo not given in full)	1	-4	-1	-4	79*	3
O=C(Cc1cccnc1)N1CCCCN2[C@H](CO)[C@H](c3ccc(/C=C/c4ccccc4)cc3)[C@H]2C1	x	x	x	x	0	-1
CCC(C)N1C(=O)/C(=C\c2ccc(N3CCCCCC3)cc2)C(=O)NC1=S (stereo not given)	-8	x	-1	-1	x	x
COc1ccc(Nc2ncc(C(=O)N3CCC4(CC3)OCCO4)c3ccccc23)cc1	18	80*	0	-5	x	x
COC1/C=C/C=C(\C)Cc2cc(O)c(Cl)c(c2)N(C)C(=O)CC(OC(=O)C(C)C)C2(C)OC2C(C)C2CC1(O)NC(=O)O2 (stereo not given)	63*	-1	0	3	0	6
C=CCn1c(O)c(C(CC)=Nc2ccc(C(=O)O)cc2)c(=O)[nH]c1=O	-4	-4	0	-2	0	0
